PLK1 kinase inh = PLK1 (human) kinase inhibition; P53350; recombinant PLK1 kinase, TR-FRET peptide phosphorylation; inhibition, % at 10 µM; actives 0.53% (n = 97,000);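 active = inhibition of 50% or more in the single-concentration screen; inactive = inhibition below 50%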
Plk1 PBD FP = Plk1 (human) PBD binding inhibition. inhibition, %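 (tested at about 20 µM)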. AID 693. Plk1 PBD phosphopeptide binding, fluorescence polarization. actives 0.13% (n = 97,000); in the data active = inhibition above about 34%, passing the limit was not always enough
hDAT+cocaine = human DAT dopamine uptake with cocaine, either direction; B-score at 10 µM; actives 1.3% (n = 110,000); AID 449768; Q01959; LLC-PK1 hDAT cells, [14C]-dopamine uptake with cocaine IC80; actives deviate in either direction;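 active = Z score or B-score, a plate-position-corrected score, falls beyond the plate's 99.7% confidence bounds, in either direction; inactive = both scores lie inside the 99.7% bounds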
Rev-RRE block = disrupts HIV-1 Rev binding to RRE RNA; inhibition, % at 8 µM; Rev peptide-RRE RNA binding, FRET; actives 0.79% (n = 97,000); P05866;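 active = inhibition above the screen-wide mean plus 3 SD, cut at about 35% in these data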
Target sequence (P05866 whole entry, looked up): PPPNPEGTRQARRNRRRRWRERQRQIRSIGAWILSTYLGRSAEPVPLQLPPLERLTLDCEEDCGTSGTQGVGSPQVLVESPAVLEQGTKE
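Assay system: labelled RRE RNA duplex and labelled Rev peptide / Medium: HEPES pH 7.5 salt buffer with EDTA / Reagent: labelled Rev peptide / Schedule: 5 + 15 min at 25 °C / Signal: FRET, excitation 480 nm, emission 540 nm donor and 671 nm acceptor / Benchmarks: DMSO and neomycin B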
LYP inh 2 = LYP (human) phosphatase inhibition. Q9Y2R2. recombinant LYP catalytic domain, DiFMUP fluorescence. inhibition, % at 2 µM. actives 0.21% (n = 96,000);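 active = inhibition at 2 µM at or above a set limit, the screen mean plus 3 SD, cut at about 24% in these data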
PTPN22 act = LYP (human) phosphatase activation. Q9Y2R2. recombinant LYP, DiFMUP fluorescence; 0 = plate median, 100 = signal doubled. activation, % at 2 µM. actives 0.11% (n = 96,000). AID 697;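 active = activation at 2 µM above a set limit, the mean plus 5 SD, cut at about 37% in these data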
A number is an active result; n = inactive; x = no result given; [ ] = dose if it differs, or a comment. Most compounds without a hit are left out; they make up all but 2.7% or so of the library.

SMILES | PLK1 kinase inh | Plk1 PBD FP | hDAT+cocaine | Rev-RRE block | LYP inh 2 | PTPN22 act
O=C(CC1Oc2ccccc2NC1=O)NC1CC1 (stereo not given) | n | n | x | n | n | n
O=C(C1=C[C@H](c2ccc(Br)cc2)C[C@H](OCCCCO)O1)N1CCN(Cc2ccccc2)CC1 | x | x | n | x | x | x
CCCc1[nH]n(-c2nc3ccccc3s2)c(=O)c1C=NCCN1CCOCC1 | n | n | n | n | n | n
Cc1ccc(Cn2nnc3c(=O)[nH]c(C4CCN(S(=O)(=O)c5ccccc5)CC4)nc32)cc1 | n | n | 2.9 | n | n | n
Cc1c(NC(=O)/C(=C\c2ccccc2)NC(=O)c2ccccc2)c(=O)n(-c2ccccc2)n1C | n | n | -8.8 | n | n | n
CC(C)C(=O)Nc1cccc(C(=O)Nc2nnc(C(C)C)s2)c1 | n | n | n | n | n | n
O=C(Cn1nnc(-c2ccc(CN3CCOCC3)cc2)n1)Nc1nc(-c2ccccc2)cs1 | n | n | -9.61 | n | n | n
Cc1c(CNC(=O)c2cnn3c2NC(c2ccc(Br)cc2)CC3C(F)(F)F)cnn1C (stereo not given) | n | n | 3.13 | n | n | n
O=C(NC(Cc1ccccc1)c1ccc2c(c1)OCCCO2)c1ccccc1F (stereo not given) | n | n | 2.6 | n | n | n
CN(c1ccc(Cl)cc1)c1cc(=O)n(C)c2ccccc12 | n | n | 3.1 | n | n | n
COc1ccc(CCN2CC(C#N)=C3c4cc(OC)c(OC)cc4CCN3C2)cc1OC | n | n | 3.4 | n | n | n
CCOCc1cc(C)[nH]c(=O)c1C#N | n | n | x | n | n | n
O=C(COC(=O)CCc1ccccc1)Nc1ncc(Cl)cc1Cl | n | n | n | n | n | n
CCOC(=O)c1sc(C)c(C(=O)NC2CCCCC2)c1N | n | n | -2.7 | n | n | n
Cc1ccc(CSCC(=O)N/N=C/c2sccc2C)cc1 | n | n | 3.2 | n | n | n
COC1CCCCC1NS(=O)(=O)c1ccccc1 (stereo not given) | n | n | n | n | n | n
CCC1=NNc2cccc3c(OC)ccc1c23 | 68 | n | n | n | n | n
Cc1nnc(NC(=O)c2cccc(NC(=O)C(C)C)c2)s1 | n | n | -7 | n | n | n
O=C(N/N=C/c1ccc2ccccc2c1)c1ccc(COc2ccc3c(c2)CCC3)o1 | n | n | n | n | 33 | n
Cc1ccc(/C=C2/NC(=O)N(Cc3ccccc3)C2=O)s1 | n | n | n | 50 | n | n
Cc1cccc(CN2C(=O)N/C(=C/c3cc(C)n(-c4cc(C)ccn4)c3C)C2=O)c1 | n | n | n | n | n | n
COc1cccc(C2CC(=O)NC(SC)=C2C#N)c1 (stereo not given) | 69 | n | n | n | x | x
CCOc1ccc(NC(=O)NC2CCOC(C)(C)C2)cc1 (stereo not given) | n | n | n | n | n | n
CCCCn1nc(-c2ccccc2)c2nc3ccccc3nc21 | n | n | n | 97[fluorescence artefact?] | n | n
CCC1=C(OC(=O)N(CC)CC)N2C(=O)OC(=NCc3ccccc3)[C@]2(C)[C@H]2C1=CC[C@H]1C(=O)N(c3ccccc3)C(=O)[C@H]12 | x | x | 1.8 | x | x | x
SMILES | PLK1 kinase inh | Plk1 PBD FP | hDAT+cocaine | Rev-RRE block | LYP inh 2 | PTPN22 act
O=c1oc2c3c4c(cc2c(C(F)(F)F)c1CCN1CCOCC1)CCCN4CCC3 | n | n | n | 113.3[fluorescence artefact?] | n | n
CCN(CC)S(=O)(=O)c1cccc(C(=O)N[C@H](C(=O)NCc2ccc(Cl)cc2)C(C)C)c1 | n | n | n | n | n | n
COC(=O)NC(NC(=S)Nc1ccc([N+](=O)[O-])cc1)C(Cl)(Cl)Cl (stereo not given) | n | n | -2.8 | n | n | n
O=C(Nc1cccnc1)Nc1ccc(F)c(Cl)c1 | n | n | -4.3 | n | n | n
O=C(c1cccn2c(=O)c3ccccc3nc12)N1CCN(c2ccccn2)CC1 | n | n | n | n | n | n
CCS(=O)(=O)c1ccc2oc(SCC(=O)NC3CCCC(C)C3C)nc2c1 (stereo not given) | n | n | n | n | n | n
N#Cc1c(-c2ccccc2)c(-c2ccccc2)nn(CC(=O)NNC(=O)Nc2ccc(Cl)c(Cl)c2)c1=O | n | n | n | n | n | n
O=c1[nH]c2cc3c(cc2cc1CN(Cc1nnnn1CC1CCCO1)C1CCCCC1)OCO3 (stereo not given) | n | n | x | 39 | n | n

Source: PubChem
